Data on 8 compounds can be found in ChEMBL document CHEMBL4190220, “Withanolides from Aeroponically Grown Physalis peruviana and Their Selective Cytotoxicity to Prostate Cancer and Renal Carcinoma Cells” (J Nat Prod, 2017).

Each structure is given as a SMILES string. Calls of active or inactive are those of the source. No cut-off for these calls is given here.

One data set concerns ACHN. In words: Cytotoxicity against human ACHN cells assessed as reduction in cell viability up to 5 uM after 72 hrs by CellTiter96 AQueous one solution cell proliferation assay. Type of data set: functional, cell-based. In short, it runs like this: (§1)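 Cells in RPMI with 5% fetal calf serum, glutamine, nonessential amino acids, pyruvate, HEPES, 2-mercaptoethanol and antibiotics. Seeded at 10 000 (LNCaP) or 5000 (others) and grown overnight at 37 °C, then exposed to compound in DMSO, triplicate wells, 72 h. Read by MTS at 490 nm after 2 h. % cytotoxicity = (A medium − A treatment)/A medium × 100.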

Another data set deals with HFF. Briefly: Cytotoxicity against HFF cells assessed as reduction in cell viability up to 5 uM after 72 hrs by CellTiter96 AQueous one solution cell proliferation assay. Type of data set: cell-based. As to conditions: human. In short, it runs like this: as §1
The next data set concerns M14. Briefly: Cytotoxicity against human M14 cells assessed as reduction in cell viability up to 5 uM after 72 hrs by CellTiter96 AQueous one solution cell proliferation assay. It counts as functional, cell-based. A digest of the protocol: (§2)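 Melanoma cells in DMEM-based medium (5% fetal calf serum, glutamine, nonessential amino acids, pyruvate, HEPES, 2-mercaptoethanol, antibiotics). 5000 cells were grown overnight at 37 °C, then exposed to compound in DMSO in triplicate wells for 72 h. MTS absorbance at 490 nm after 2 h. % cytotoxicity = (A medium − A treatment)/A medium × 100.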

The subject of the next data set is SK-MEL-28. Briefly: Cytotoxicity against human SK-MEL-28 cells assessed as reduction in cell viability up to 5 uM after 72 hrs by CellTiter96 AQueous one solution cell proliferation assay. Type of data set: functional, cell-based. In short, it runs like this:
as §2

For the next data set, the system named is CWR22R. In words: Cytotoxicity against human 22Rv1 cells assessed as reduction in cell viability up to 5 uM after 72 hrs by CellTiter96 AQueous one solution cell proliferation assay. Type of data set: functional, cell-based. In short, it runs like this: as §1
The subject of a further data set is LNCaP. In words: Cytotoxicity against human LNCAP cells assessed as reduction in cell viability up to 5 uM after 72 hrs by CellTiter96 AQueous one solution cell proliferation assay. Type of data set: functional, cell-based. A digest of the protocol: as §1

As for `CC1=C(C)C(=O)O[C@@H]([C@](C)(O)[C@]2(O)CC[C@@]3(O)[C@@H]4C[C@H](Cl)[C@]5(O)[C@@H](O)C=CC(=O)[C@]5(C)[C@H]4CC[C@]23C)C1`, the outcome in the data set with ACHN, in the data set with M14, in the data set on SK-MEL-28, in the data set on CWR22R and in the data set on LNCaP was inactive. The Activity result with HFF is “Non-Toxic”.
For `C[C@H]1C(=O)O[C@@H]([C@](C)(O)[C@H]2CC[C@@]3(O)[C@@H]4CC=C5CC=CC(=O)[C@]5(C)[C@H]4CC[C@]23C)[C@@H](O)[C@@H]1CO`, the outcome in the data set on ACHN, in the data set on M14, with SK-MEL-28, with CWR22R and with LNCaP was inactive. Also, the Activity entry with HFF is listed as “Non-Toxic”.
Regarding `CC1=C(C)C(=O)O[C@@H]([C@](C)(O)C2=CC[C@@]3(O)[C@@H]4C[C@H]5O[C@]56CC=CC(=O)[C@]6(C)[C@H]4CC[C@]23C)C1`, the result in the data set on ACHN, in the data set with M14, in the data set with SK-MEL-28, in the data set with CWR22R and with LNCaP was inactive. Further, the Activity entry in the data set with HFF is recorded as “Non-Toxic”.
`C[C@H]1C(=O)OC[C@H]1C[C@@H](O)[C@](C)(O)[C@]1(O)CC[C@@]2(O)[C@@H]3CC=C4CC=CC(=O)[C@]4(C)[C@H]3CC[C@]12C`: the result with ACHN, in the data set with M14, with SK-MEL-28, with CWR22R and in the data set with LNCaP was inactive. In the data set on HFF, the Activity entry is “Non-Toxic”.
For the compound `CO[C@]12CC=CC(=O)[C@]1(C)[C@H]1CC[C@]3(C)[C@](O)([C@@](C)(O)[C@H]4CC(C)=C(C)C(=O)O4)CC[C@@]3(O)[C@@H]1C[C@H]2O`, the result in the data set on ACHN, in the data set with M14, in the data set on SK-MEL-28, in the data set with CWR22R and in the data set on LNCaP was inactive. Moreover, in the data set with HFF, the Activity result was “Non-Toxic”.
With `C[C@H]1C(=O)OC[C@H]1C[C@@H](O)[C@](C)(O)[C@]1(O)CC[C@@]2(O)[C@@H]3C[C@H]4O[C@]45CC=CC(=O)[C@]5(C)[C@H]3CC[C@]12C`, the result with ACHN, in the data set on M14, in the data set with SK-MEL-28, with CWR22R and in the data set with LNCaP was inactive. For the same compound, the Activity entry with HFF is on record as “Non-Toxic”.
With `CC1=C(C)C(=O)O[C@@H]([C@](C)(O)C2=CC[C@@]3(O)[C@@H]4C[C@H]5O[C@]56[C@@H](O)C=CC(=O)[C@]6(C)[C@H]4CC[C@]23C)C1`, the outcome in the data set on ACHN, in the data set with M14, in the data set with SK-MEL-28, in the data set on CWR22R and in the data set on LNCaP was inactive. Further, the Activity entry in the data set with HFF was “Non-Toxic”.
As to `C[C@H]1C(=O)OC[C@H]1C[C@@H](O)[C@](C)(O)C1=CC[C@H]2[C@@H]3C[C@H]4O[C@]45CC=CC(=O)[C@]5(C)[C@H]3CC[C@]12C`, the result with ACHN, in the data set with M14, in the data set on SK-MEL-28, in the data set on CWR22R and in the data set on LNCaP was inactive. The Activity result in the data set with HFF is given as “Non-Toxic”.
